“Also recorded” adds a separate entry of the source. Like-named read-outs stand apart in the source and are kept apart here.
Tests used:
P. falciparum 3D7 [1] = assay type: cell-based, Plasmodium falciparum; settings: 72 h; for IC50: asynchronous culture, 0.0019–2 µM, ± standard error of the mean
P. falciparum Dd2 = settings: 2 µM; cited from earlier work
[2] = system: Plasmodium falciparum 3D7; assay: Drug effects on erythrocytic cycle phases in synchronized cultures; assay type: cell-based
Procedure, shortened: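 Sorbitol-synchronized P. falciparum 3D7 at 1% parasitaemia and 2% haematocrit received test compound (150 nM), chloroquine (150 nM) or 0.1% DMSO at 0, 12 or 24 h post-synchronization. Samples were taken at 12, 24, 36 and 48 h and stained for 30 min in HEPES-buffered Hank's with 1 µM Hoechst and […] thiazole orange. Flow cytometry gated rings, trophozoites and schizonts on DNA/RNA signal. Data are mean ± SD from one triplicate experiment.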

P. falciparum 3D7 [3] = assay type: cell-based, Plasmodium falciparum; settings: 2.5 nM compound alone, 48 h
P. falciparum 3D7 [4] = assay: Competition of TCAMS compounds; assay type: cell-based, Plasmodium falciparum; settings: for effect on the increase in parasitaemia promoted by melatonin: 2.5 nM compound with 100 nM melatonin; for effect on the increase in parasitaemia promoted by melatonin / effect on the increase in parasitaemia promoted by serotonin: 48 h; for effect on the increase in parasitaemia promoted by serotonin: 2.5 nM compound with 250 nM serotonin
Procedure, shortened: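 Asynchronous P. falciparum 3D7 cultures (1% parasitaemia, 2% haematocrit) were given 2.5 nM test compound with or without 250 nM serotonin or 100 nM melatonin. Incubation was 48 h at 37 °C under mixed gas, with a DMSO solvent control. Cells were stained with SYBR Green-I (1:10,000) and MitoTracker Deep Red (50 nM) for 20 min at 37 °C, then parasitaemia was read by flow cytometry. Survival is relative to solvent; triplicate, 3 independent experiments.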

[5] = read-out: IC50 (nM) 3D7, Table 1
[6] = Plasmodium falciparum, 3D7, 72 h, read-out: IC50 (nM) 3D7, Table 1

Row | Compound | inhibition of parasite development, strain Dd2 (P. falciparum Dd2) [%] | IC50 (P. falciparum 3D7 [1]; [5]) [nM] | IC50 (P. falciparum 3D7 [1]; [6]) [nM] | effect on parasitaemia compared with the control (P. falciparum 3D7 [3]) | effect on the increase in parasitaemia promoted by melatonin (P. falciparum 3D7 [4]) | effect on the increase in parasitaemia promoted by serotonin (P. falciparum 3D7 [4]) | other results
1 | CC[C@H](NC(=O)c1c(CN2CCC(N3CCCCC3)CC2)c(-c2ccccc2)nc2cc(O)ccc12)c1ccccc1 [TCMDC-140381, CC[C@H](NC(= O)c1c(CN2CCC(CC2)N2CCCCC2)c(nc2cc(O)ccc12)-c1ccccc1)c1ccccc1] | ≤ 50 | – | – | – | – | – | reduction of P. falciparum parasitaemia by 50% (P. falciparum 3D7 [1]; at the concentrations tested (0.0019–2 µM)): could not reduce P. falciparum parasitaemia by 50%
2 | Cc1ccc(NC(=O)Nc2ccc(Cl)c(C(F)(F)F)c2)cc1-c1ccc(C(=O)NCCN2CCOCC2)cc1 [TCMDC-133589, Cc1ccc(NC(= O)Nc2ccc(Cl)c(c2)C(F)(F)F)cc1-c1ccc(cc1)C(= O)NCCN1CCOCC1] | ≤ 50 | 1360 ± 198 | – | – | – | – | –
3 | COc1cccc(CCNc2nc(NCc3ccccc3)c3cc(OC)c(OC)cc3n2)c1 [TCMDC-135267, COc1cccc(CCNc2nc(NCc3ccccc3)c3cc(OC)c(OC)cc3n2)c1] | – | – | 389 ± 120 | did not significantly affect parasitaemia compared with the control | able to inhibit the increase in parasitaemia partially; also recorded: effective in preventing the proliferative effects of melatonin | able to inhibit the increase in parasitaemia; also recorded: the most effective at inhibiting the proliferative effects of serotonin | ring phase parasites at the 36 h time point ([2]; 150 nM added 12 h after synchronization, % parasitaemia, n = 3): 0.44 ± 0.14%; parasitaemia at the 36 h time point ([2]; 150 nM added 12 h after synchronization, n = 3): 1.18 ± 0.42%; parasites developed into schizonts at the 24 h time point ([2]; added at 0 h, control 18%): less than 0.5%; effect on erythrocytic cycle progression ([2]; synchronized cultures, added at 0, 12 or 24 h): prevents the progression from trophozoite to mature schizonts, but does not affect the ability of mature schizonts to egress and invade RBCs; classification on the serotonin/melatonin pathway in the parasite (P. falciparum 3D7 [4]; from effects in presence and absence of serotonin or melatonin): potential full antagonists of the pathway
4 | CN1CCN(CCCCCNc2c3ccccc3nc3ccccc23)CC1.Cl [TCMDC-137541, Cl.CN1CCN(CCCCCNc2c3ccccc3nc3ccccc23)CC1] | ≤ 50 | – | 165 ± 74.7 | – | – | – | –
5 | Cn1cnc(CCNC(=O)c2cccc(-c3cccc(-c4nc5cc(C(F)(F)F)ccc5[nH]4)c3)c2)c1 [TCMDC-132496, Cn1cnc(CCNC(= O)c2cccc(c2)-c2cccc(c2)-c2nc3cc(ccc3[nH]2)C(F)(F)F)c1] | ≤ 50 | 1970 ± 116 | – | – | – | – | –
6 | O=C1Nc2cccc3c2C1(CCCCN1CCC(c2cc4ccncc4[nH]2)CC1)CCC3 (centres unmarked) [TCMDC-141151, O = C1Nc2cccc3CCCC1(CCCCN1CCC(CC1)c1cc4ccncc4[nH]1)c23] | ≤ 50 | 459 ± 33.8 | – | – | – | – | –
7 | O=C(/C=C/c1c(Cl)cccc1Cl)NC1CCC(CN2CCC(c3c[nH]c4ccccc34)CC2)CC1 (centres unmarked) [TCMDC-139856, Clc1cccc(Cl)c1\C = C\C(= O)NC1CCC(CN2CCC(CC2)c2c[nH]c3ccccc23)CC1] | ≤ 50 | 274 ± 31.9 | – | – | – | – | –
8 | COc1cc2nc(NCCc3ccccc3)nc(N(C)Cc3ccccc3)c2cc1OC [TCMDC-135385, COc1cc2nc(NCCc3ccccc3)nc(N(C)Cc3ccccc3)c2cc1OC] | – | – | 1210 ± 315 | induced a significant increase in parasitaemia | unable to block their effects on the erythrocyte cycle | unable to prevent the effect of the neurotransmitter on P. falciparum parasitaemia | –
9 | CS(=O)(=O)Nc1ccc2[nH]cc(C3CCN(CC4CCN(C(=O)/C=C/c5ccc(Cl)c(Cl)c5)CC4)CC3)c2c1 [TCMDC-139813, CS(= O)(= O)Nc1ccc2[nH]cc(C3CCN(CC4CCN(CC4)C(= O)\C = C\c4ccc(Cl)c(Cl)c4)CC3)c2c1] | – | 116 ± 49.1 | – | did not significantly affect parasitaemia compared with the control | able to inhibit the increase in parasitaemia partially | partially inhibited the increase in parasitaemia promoted by serotonin | –

Reference: PMC11827156 (Malaria Journal, 2025)
